≈ marks a conversion by molar mass, not a printed value. Calls of active or inactive are those of the source. No cut-off for these calls is given here.
What was measured:
Candida albicans [1] = test: Antifungal activity against Candida albicans MTCC 227 assessed as growth inhibition at 4 mg/mL after 24 hrs by agar well diffusion method; type: functional; conditions: MTCC 227, 24 h, read-out: DIZ
How it was run: (§1)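 Agar wells 8 mm in diameter. The read-out is the diameter of the growth inhibition zone in mm, including the well, given as the mean of three replicates.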

Staphylococcus aureus [2] = test: Antibacterial activity against Staphylococcus aureus MTCC 96 assessed as growth inhibition after 24 hrs by macrodilution tube method; type: functional; conditions: MTCC 96, 24 h
Pseudomonas aeruginosa [3] = conditions: MTCC 741, 4 mg/mL
Staphylococcus aureus [4] = test: Antibacterial activity against Staphylococcus aureus MTCC 96 assessed as growth inhibition at 4 mg/mL after 24 hrs by agar well diffusion method; type: functional; conditions: MTCC 96, 24 h, read-out: DIZ; how it was run: as §1
Bacillus subtilis [5] = test: Bactericidal activity against Bacillus subtilis MTCC 121 after 24 hrs; type: functional; conditions: MTCC 121, 24 h
Staphylococcus aureus [6] = test: Bactericidal activity against Staphylococcus aureus MTCC 96 after 24 hrs; type: functional; conditions: MTCC 96, 24 h
Escherichia coli = test: Antibacterial activity against Escherichia coli MTCC 1652 assessed as growth inhibition at 4 mg/mL after 24 hrs by agar well diffusion method; type: functional, organism-based
How it was run: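 Agar well diffusion with 8 mm wells. The inhibition zone diameter is reported in mm, with the well diameter included. Values are means of three replicates.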

Candida albicans [7] = test: Antifungal activity against Candida albicans MTCC 227 assessed as growth inhibition by macrodilution tube method; type: functional
How it was run: (§2)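 The MIC against the yeasts was determined with amphotericin-B as the reference standard drug.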

Saccharomyces cerevisiae [8] = test: Antifungal activity against Saccharomyces cerevisiae MTCC 170 assessed as growth inhibition by macrodilution tube method; type: functional; how it was run: as §2
Saccharomyces cerevisiae [9] = test: Antifungal activity against Saccharomyces cerevisiae MTCC 170 assessed as growth inhibition at 4 mg/mL after 24 hrs by agar well diffusion method; type: functional; conditions: MTCC 170, 24 h, read-out: DIZ; how it was run: as §1
Bacillus subtilis [10] = test: Antibacterial activity against Bacillus subtilis MTCC 121 assessed as growth inhibition at 4 mg/mL after 24 hrs by agar well diffusion method; type: functional; conditions: MTCC 121, 24 h, read-out: DIZ; how it was run: as §1
Bacillus subtilis [11] = test: Antibacterial activity against Bacillus subtilis MTCC 121 assessed as growth inhibition after 24 hrs by macrodilution tube method; type: functional; conditions: MTCC 121, 24 h
Pseudomonas aeruginosa [12] = test: microbe, parasite or virus in culture; conditions: MTCC 741, 24 h, read-out: DIZ

| SMILES | zone of inhibition at 4000 µg/mL (Candida albicans [1]) | MIC (Staphylococcus aureus [2]) | DIZ (Pseudomonas aeruginosa [3]) | zone of inhibition at 4000 µg/mL (Staphylococcus aureus [4]) | MBC (Bacillus subtilis [5]) | MBC (Staphylococcus aureus [6]) | diameter of the inhibition zone (DIZ) (Escherichia coli) | MIC (Candida albicans [7]) | MIC (Saccharomyces cerevisiae [8]) | zone of inhibition at 4000 µg/mL (Saccharomyces cerevisiae [9]) | zone of inhibition at 4000 µg/mL (Bacillus subtilis [10]) | MIC (Bacillus subtilis [11]) | zone of inhibition at 4000 µg/mL (Pseudomonas aeruginosa [12]) |
| --- | --- | --- | --- | --- | --- | --- | --- | --- | --- | --- | --- | --- | --- |
| CC1(C)CC(=O)C2=C(C1)OC(N)=C(C#N)C21C(=O)N(Cc2cn(-c3ccc(Br)cc3)nn2)c2ccccc21 (stereo not given) | 13.3 mm | 32 µg/mL (≈ 56 µM) | inactive | 19.3 mm | 64 µg/mL (≈ 112 µM) | 128 µg/mL (≈ 224 µM) | inactive | 512 µg/mL (≈ 896 µM) | 128 µg/mL (≈ 224 µM) | 14.6 mm | 22.2 mm | 16 µg/mL (≈ 28 µM) | – |
| COc1ccc(-n2cc(CN3C(=O)C4(C(C#N)=C(N)OC5=C4C(=O)CCC5)c4ccccc43)nn2)cc1 (stereo not given) | 16 mm | 64 µg/mL (≈ 129 µM) | inactive | 14 mm | 128 µg/mL (≈ 259 µM) | 512 µg/mL (≈ 1040 µM) | inactive | 128 µg/mL (≈ 259 µM) | 64 µg/mL (≈ 129 µM) | 16.3 mm | 15.6 mm | 32 µg/mL (≈ 64.7 µM) | – |
| Cn1c2c(c(=O)n(C)c1=O)C1(C(=O)N(Cc3cn(-c4ccc(Br)cc4)nn3)c3ccccc31)C(C#N)=C(N)O2 (stereo not given) | 13.3 mm | 32 µg/mL (≈ 54.5 µM) | inactive | 20.6 mm | 64 µg/mL (≈ 109 µM) | 64 µg/mL (≈ 109 µM) | inactive | 256 µg/mL (≈ 436 µM) | 128 µg/mL (≈ 218 µM) | 15.3 mm | 22.3 mm | 16 µg/mL (≈ 27.2 µM) | – |
| N#CC1=C(N)OC2=C(C(=O)CCC2)C12C(=O)N(Cc1cn(-c3ccc([N+](=O)[O-])cc3)nn1)c1ccccc12 (stereo not given) | 12.3 mm | 128 µg/mL (≈ 251 µM) | inactive | 17.6 mm | 256 µg/mL (≈ 502 µM) | 256 µg/mL (≈ 502 µM) | inactive | 512 µg/mL (≈ 1000 µM) | 256 µg/mL (≈ 502 µM) | 13.6 mm | 18.6 mm | 128 µg/mL (≈ 251 µM) | – |
| CC1(C)CC(=O)C2=C(C1)OC(N)=C(C#N)C21C(=O)N(Cc2cn(-c3ccccc3)nn2)c2ccccc21 (stereo not given) | 13.3 mm | 128 µg/mL (≈ 260 µM) | inactive | 14.6 mm | 256 µg/mL (≈ 520 µM) | 128 µg/mL (≈ 260 µM) | inactive | 256 µg/mL (≈ 520 µM) | 256 µg/mL (≈ 520 µM) | 14.3 mm | 16.3 mm | 128 µg/mL (≈ 260 µM) | – |
| Cc1ccc(-n2cc(CN3C(=O)C4(C(C#N)=C(N)OC5=C4C(=O)CC(C)(C)C5)c4ccccc43)nn2)cc1 (stereo not given) | 12.6 mm | 128 µg/mL (≈ 253 µM) | inactive | 14.3 mm | 256 µg/mL (≈ 505 µM) | 256 µg/mL (≈ 505 µM) | inactive | 512 µg/mL (≈ 1010 µM) | 256 µg/mL (≈ 505 µM) | 14 mm | 15.6 mm | 32 µg/mL (≈ 63.2 µM) | – |
| C[C@@H]1[C@H](O)[C@@H](C)/C=C/C=C/C=C/C=C/C=C/C=C/C=C/[C@H](O[C@@H]2O[C@H](C)[C@@H](O)[C@H](N)[C@@H]2O)C[C@@H]2O[C@](O)(C[C@@H](O)C[C@@H](O)[C@H](O)CC[C@@H](O)C[C@@H](O)CC(=O)O[C@H]1C)C[C@H](O)[C@H]2C(=O)O [AMPHOTERICIN B] | 17.6 mm | – | – | – | – | – | – | 100 µg/mL (≈ 108 µM) | 100 µg/mL (≈ 108 µM) | 18.3 mm | – | – | – |
| Cc1ccc(-n2cc(CN3C(=O)C4(C(C#N)=C(N)OC5=C4C(=O)CCC5)c4ccccc43)nn2)cc1 (stereo not given) | 14.3 mm | 256 µg/mL (≈ 535 µM) | inactive | 13.6 mm | 128 µg/mL (≈ 267 µM) | 512 µg/mL (≈ 1070 µM) | inactive | 128 µg/mL (≈ 267 µM) | 128 µg/mL (≈ 267 µM) | 15.6 mm | 16.3 mm | 128 µg/mL (≈ 267 µM) | – |
| CC1(C)CC(=O)C2=C(C1)OC(N)=C(C#N)C21C(=O)N(Cc2cn(-c3ccc([N+](=O)[O-])cc3)nn2)c2ccccc21 (stereo not given) | 14.3 mm | 128 µg/mL (≈ 238 µM) | inactive | 16.6 mm | 256 µg/mL (≈ 476 µM) | 128 µg/mL (≈ 238 µM) | inactive | 256 µg/mL (≈ 476 µM) | 256 µg/mL (≈ 476 µM) | 15.3 mm | 17.3 mm | 128 µg/mL (≈ 238 µM) | – |
| O=C(O)c1cn(C2CC2)c2cc(N3CCNCC3)c(F)cc2c1=O [CIPROFLOXACIN] | – | – | – | 26.6 mm | 6.25 µg/mL (≈ 18.9 µM) | 6.25 µg/mL (≈ 18.9 µM) | – | – | – | – | 24 mm | 6.25 µg/mL (≈ 18.9 µM) | 22 mm |
| N#CC1=C(N)OC2=C(C(=O)CCC2)C12C(=O)N(Cc1cn(-c3ccc(Br)cc3)nn1)c1ccccc12 (stereo not given) | 12.6 mm | 64 µg/mL (≈ 118 µM) | inactive | 18.6 mm | 128 µg/mL (≈ 236 µM) | 64 µg/mL (≈ 118 µM) | inactive | 512 µg/mL (≈ 942 µM) | 256 µg/mL (≈ 471 µM) | 14.3 mm | 20.3 mm | 32 µg/mL (≈ 58.9 µM) | – |
| Cn1c2c(c(=O)n(C)c1=O)C1(C(=O)N(Cc3cn(-c4ccc([N+](=O)[O-])cc4)nn3)c3ccccc31)C(C#N)=C(N)O2 (stereo not given) | 12.6 mm | 128 µg/mL (≈ 231 µM) | inactive | 15.3 mm | 128 µg/mL (≈ 231 µM) | 512 µg/mL (≈ 925 µM) | inactive | 512 µg/mL (≈ 925 µM) | 512 µg/mL (≈ 925 µM) | 13.6 mm | 18.6 mm | 64 µg/mL (≈ 116 µM) | – |
| CC1(C)CC(=O)C2=C(C1)OC(N)=C(C#N)C21C(=O)N(Cc2cn(-c3cccc(Cl)c3)nn2)c2ccccc21 (stereo not given) | 12.3 mm | 64 µg/mL (≈ 121 µM) | inactive | 19.3 mm | 128 µg/mL (≈ 243 µM) | 128 µg/mL (≈ 243 µM) | inactive | 512 µg/mL (≈ 972 µM) | 256 µg/mL (≈ 486 µM) | 13.6 mm | 20.6 mm | 32 µg/mL (≈ 60.7 µM) | – |
| CC1(C)CC(=O)C2=C(C1)OC(N)=C(C#N)C21C(=O)N(Cc2cn(-c3ccc(F)c(Cl)c3)nn2)c2ccccc21 (stereo not given) | 13.6 mm | 64 µg/mL (≈ 117 µM) | inactive | 19.6 mm | 128 µg/mL (≈ 235 µM) | 128 µg/mL (≈ 235 µM) | inactive | 256 µg/mL (≈ 470 µM) | 256 µg/mL (≈ 470 µM) | 14.3 mm | 21.3 mm | 32 µg/mL (≈ 58.7 µM) | – |
| COc1ccc(-n2cc(CN3C(=O)C4(C(C#N)=C(N)Oc5c4c(=O)n(C)c(=O)n5C)c4ccccc43)nn2)cc1 (stereo not given) | 14.6 mm | 256 µg/mL (≈ 475 µM) | inactive | 15.3 mm | 256 µg/mL (≈ 475 µM) | 512 µg/mL (≈ 951 µM) | inactive | 128 µg/mL (≈ 238 µM) | 64 µg/mL (≈ 119 µM) | 17.6 mm | 17.6 mm | 128 µg/mL (≈ 238 µM) | – |
| Cc1ccc(-n2cc(CN3C(=O)C4(C(C#N)=C(N)Oc5c4c(=O)n(C)c(=O)n5C)c4ccccc43)nn2)cc1 (stereo not given) | 12.3 mm | 128 µg/mL (≈ 245 µM) | inactive | 14.3 mm | 128 µg/mL (≈ 245 µM) | 256 µg/mL (≈ 490 µM) | inactive | 512 µg/mL (≈ 980 µM) | 256 µg/mL (≈ 490 µM) | 14.3 mm | 16.3 mm | 128 µg/mL (≈ 245 µM) | – |
| COc1ccc(-n2cc(CN3C(=O)C4(C(C#N)=C(N)OC5=C4C(=O)CC(C)(C)C5)c4ccccc43)nn2)cc1 (stereo not given) | 16.6 mm | 128 µg/mL (≈ 245 µM) | inactive | 15.6 mm | 256 µg/mL (≈ 490 µM) | 256 µg/mL (≈ 490 µM) | inactive | 128 µg/mL (≈ 245 µM) | 64 µg/mL (≈ 122 µM) | 15.6 mm | 17.3 mm | 128 µg/mL (≈ 245 µM) | – |

Source: ChEMBL document CHEMBL3232914, “Ultrasound promoted one pot synthesis of novel fluorescent triazolyl spirocyclic oxindoles using DBU based task specific ionic liquids and their antimicrobial activity” (2014)
